# An excerpt weighted towards active compounds, which were near 3.5% of everything screened.
# MrgX1 agonist = agonists of human MrgX1 receptor; hit rate 0.44% among 310,000; B-score at 10 µM; AID 588627; Q96LB2; MrgX1-HEK293 cells, Fluo-4 calcium fluorescence, agonist mode; stronger effect = higher value;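 active = calcium response B-score plate-corrected fluorescence ratio at least 3 library SD, with starting fluorescence B-score inside 5 SD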
# Target sequence (Q96LB2 whole entry, looked up): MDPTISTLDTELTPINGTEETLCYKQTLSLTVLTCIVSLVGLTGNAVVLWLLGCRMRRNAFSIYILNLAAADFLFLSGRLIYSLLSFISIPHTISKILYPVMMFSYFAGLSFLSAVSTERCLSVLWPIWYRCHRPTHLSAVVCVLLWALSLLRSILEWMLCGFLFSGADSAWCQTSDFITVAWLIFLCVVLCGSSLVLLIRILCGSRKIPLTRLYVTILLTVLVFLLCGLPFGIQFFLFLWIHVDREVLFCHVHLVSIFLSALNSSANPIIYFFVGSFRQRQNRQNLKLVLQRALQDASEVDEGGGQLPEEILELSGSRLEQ
#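 Material: MrgX1-expressing HEK293 cells; input: 15,000 cells per well; doses: test compound given as first of three sequential additions; schedule: overnight plating before 1 h dye loading; technique: Fluo-4 NW calcium-flux fluorescence, kinetic read; evaluation: baseline-normalised fluorescence change ratio, B-scored; control set: plate-wise positive and negative controls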
# MrgX1 PAM = human MrgX1 positive allosteric modulation, primary screen; MrgX1-HEK293, Fluo-4 calcium flux, FDSS; stronger effect = higher value; B-score at 10 µM; hit rate 0.63% among 310,000;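 active = plate-corrected calcium response at least 3 library SD above typical, normal starting fluorescence, not activating the receptor alone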;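 also: compound read alongside a low EC10 to EC30 dose of BAM8-22 agonist; peak minus trough fluorescence over baseline measured at the second addition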
# RGS4 block = human RGS4 inhibition. P49798. B-score at 10 µM. AID 463165. HEK293 M3R/RGS4 inducible, Fluo-4 calcium flux; stronger effect = higher value; triggered by carbachol at its EC20. hit rate 0.45% among 310,000;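 active = B-score, a plate-corrected calcium signal, over three deviations above library mean, with baseline fluorescence within five deviations of library mean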;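 also: RGS4 expression induced by doxycycline in cells with stable M3 receptor; B-score is computed from the integrated fluorescence ratio over baseline after carbachol; higher B-score means a larger calcium signal and so more RGS4 inhibition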
# Target sequence (P49798 whole entry, looked up): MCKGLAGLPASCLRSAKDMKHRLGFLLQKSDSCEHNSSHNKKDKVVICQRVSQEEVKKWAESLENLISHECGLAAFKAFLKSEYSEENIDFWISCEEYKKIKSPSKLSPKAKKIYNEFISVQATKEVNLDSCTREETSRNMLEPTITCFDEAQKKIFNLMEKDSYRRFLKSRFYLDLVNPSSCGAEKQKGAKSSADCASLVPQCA
# MrgX1 antagonist = human MrgX1 receptor antagonism, primary screen; Q96LB2; MRGX1-HEK293 calcium flux, Fluo-4, BAM8-22 antagonism; stronger effect = lower value; B-score at 10 µM; hit rate 1.3% among 310,000;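 active = calcium-response B-score plate-corrected more than 3 library SD below zero, starting fluorescence within 5 deviations, no agonist response on first addition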;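 also: peak minus trough fluorescence over baseline after final BAM8-22 challenge near maximal dose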
# RGS4 act = RGS4 potentiation or activation. HEK293 M3R/inducible RGS4, carbachol calcium flux Fluo4; stronger effect = lower value. B-score at 10 µM. hit rate 0.92% among 310,000. AID 463111;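 active = B-score of the integrated calcium signal more than 4 SD below the library mean, with starting fluorescence not abnormally high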;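 also: negative B-score means reduced calcium response which marks RGS4 activation or potentiation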
#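 Also added: carbachol at ECmax as muscarinic agonist stimulus; Assay system: HEK293 cells with stable M3R and inducible RGS4; Timing: overnight RGS4 induction, 30 min dye load 37 °C, 20 min compound RT; Measured by: Fluo4-AM (2 µM) calcium-flux fluorescence, kinetic read.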
# MrgX1 antag conf = human MrgX1 receptor antagonism, re-confirmation screen; shares compounds with MrgX1 antagonist; MrgX1-HEK293, BAM8-22 calcium flux, Fluo-4; stronger effect = lower value; remaining BAM8-22 calcium response % of control (stronger effect = lower value), % at 10 µM; hit rate 19% among 2,300;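 active = remaining agonist calcium response no higher than 100% minus 3 SD of agonist-only control wells, with starting fluorescence near control levels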;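 also: agonist BAM8-22 given at a near maximal EC90 to ECmax level; peak minus minimum fluorescence divided by baseline after agonist addition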
# HEK293 Ca flux = activity in parental HEK293 cells lacking MrgX1. shares compounds with MrgX1 antagonist. fluorescence ratio F(max-min)/F0 at 10 µM. Fluo-4 calcium fluorescence, FDSS. hit rate 2% among 4,000;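 active = duplicate-averaged calcium fluorescence ratio at least three times the standard deviation of buffer wells, a nonspecific response in parental cells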
# HEK293 Ca counter = MrgX1 allosteric activator counter-screen hit in parental HEK293 cells | shares compounds with MrgX1 antagonist | parental HEK293 calcium flux, Fluo-4 fluorescence ratio; stronger effect = higher value | fluorescence ratio F(max-min)/F0 at 10 µM | hit rate 0.4% among 4,000;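 active = calcium fluorescence ratio, averaged over duplicates, at least 3 SD of the buffer-well ratio, meaning a nonspecific response in receptor-free cells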;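 also: untransfected parental HEK293 lacking MrgX1 used as counterscreen for MrgX1 allosteric activators; fluorescence change taken during the second addition on a kinetic imager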
# HEK293 Ca cntr2 = counter-screen for MrgX1 activators: effect in parental HEK293 cells; AID 624115; Fluo-4 calcium fluorescence (FDSS); stronger effect = higher value; shares compounds with MrgX1 antagonist; hit rate 8.7% among 4,000; fluorescence ratio F(max-min)/F0 at 10 µM;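 active = calcium fluorescence ratio at least three times the spread of buffer wells, meaning a non-specific response in parental cells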
# An asterisk follows results filed as active; i = inactive; . = no result given.
SMILES,MrgX1 agonist,MrgX1 PAM,RGS4 block,MrgX1 antagonist,RGS4 act,MrgX1 antag conf,HEK293 Ca flux,HEK293 Ca counter,HEK293 Ca cntr2
Cc1ccc(-c2c[n+](CC(=O)OCc3ccccc3)c3n2CCC3)cc1,i,i,i,i,i,.,.,.,.
CCOC(=O)c1cnc(Nc2nc3ccccc3o2)nc1CSC(=S)N(CC)CC,i,i,i,i,i,.,.,.,.
Cc1cccc(N2CCN(C(=O)COc3cc(=O)n(C)c4ccccc34)CC2)c1C,i,i,i,i,i,.,.,.,.
C=CCn1c(C(C)C)nc2ccccc21,i,i,i,-6.72*,i,i,i,i,i
COc1ccc(OC)c2sc(NC(=O)c3ccc(Cl)s3)nc12,i,i,i,-5.04*,i,i,i,i,i
S=C(NCc1ccccc1)NCc1ccccn1,i,i,i,i,i,.,.,.,.
CCN1CCN(C(=S)Nc2ccc3nc(N4CCN(CC)CC4)cc(C)c3c2)CC1,i,i,i,-4.95*,i,i,i,i,i
O=C(NN1CCOCC1)c1ccc(Br)cc1,i,i,i,i,i,.,.,.,.
Cn1cc(C2N3CC4(C)CN2CC(C)(C3)C4=O)c2ccccc21 (stereo not given),i,i,i,i,i,.,.,.,.
COc1ccccc1-n1c(C)nc2cc(C(=O)O)ccc21,i,i,i,-4.81*,i,i,i,i,i
COc1cccc(C(=O)COc2ccc3c(C)cc(=O)oc3c2)c1,i,i,i,-5.1*,i,83.4%*,i,i,i
Cc1cccc(N2CCN(C(=O)Cc3cn(C)c4ccccc34)CC2)c1C,i,i,i,-4.67*,i,80.6%*,i,i,i
Cc1ccccc1Cn1ccc(NC(=O)c2nc3ncccn3n2)n1,i,i,.,-5.66*,.,i,i,i,i
CCCCCCCCCCOC(=O)Cn1c(COc2ccc(Cl)cc2)[n+](C)c2ccccc21,i,i,i,-10.3*,i,i,i,i,i
CCOC(=O)c1[nH]c2ccc(OC)cc2c1NC(=O)C(C)N1CCSCC1 (stereo not given),.,.,i,.,i,.,.,.,.
CN(Cc1ccccc1)C(=O)c1ccc(NC(=O)c2ccccc2)cc1,i,i,i,-5.53*,i,i,i,i,i
O=C(O)c1sc2cc(C(F)(F)F)cnc2c1-c1ccccn1,i,i,i,i,i,.,.,.,.
O=C(NC(=S)Nn1cnnc1)c1ccccc1,i,i,i,-8.29*,i,74.6%*,i,i,i
COc1ccc(OC)c(-n2c(-c3cccc(C)c3)n[nH]c2=S)c1,i,i,i,i,i,.,.,.,.
COc1ccccc1-c1nnc(SCc2nc3ccccc3s2)n1C,i,i,i,-5.76*,i,i,i,i,i
CCOC(=O)c1cc2occc2n1CCCN1C(=O)c2ccccc2C1=O,i,i,i,-6.14*,i,i,i,i,i
C/C(=C\C(=O)C(F)(F)F)Nc1cc(C)cc(C)c1,i,i,i,i,i,.,.,.,.
COc1ccc(CN2CN=C(Nc3nc4ccccc4s3)NC2)cc1,i,i,i,-7.47*,i,57.0%*,i,i,i
COc1ccc(-n2c(SCC(=O)Nc3cc(C)on3)nc3c(c2=O)SCC3)cc1,i,i,i,-4.59*,i,i,i,i,i
CCn1nc(C)c(CN2CCCC(CNS(=O)(=O)c3ccc(OC)cc3)C2)c1C (stereo not given),i,i,i,i,i,.,.,.,.
SMILES,MrgX1 agonist,MrgX1 PAM,RGS4 block,MrgX1 antagonist,RGS4 act,MrgX1 antag conf,HEK293 Ca flux,HEK293 Ca counter,HEK293 Ca cntr2
O=C(/C(=C(\[O-])c1ccccc1)[n+]1ccc2ccccc2c1)c1ccccc1,i,i,i,i,i,.,.,.,.
Cc1ccc2nsnc2c1NC(=O)COc1ccccc1F,i,i,i,-6.1*,i,83.5%*,i,i,i
CCN(Cc1ccccc1)C(=O)C(C)OC(=O)c1cc(S(=O)(=O)Nc2c(C)n(C)n(-c3ccccc3)c2=O)ccc1C (stereo not given),i,i,i,i,i,.,.,.,.
CNCCCOc1ccc(C(C)(C)c2ccccc2)cc1,.,.,i,.,i,.,.,.,.
O=C(CSc1ccccc1)N1CCCC(N2CCN(c3ccccc3)CC2)C1 (stereo not given),i,i,i,i,i,.,.,.,.
Cc1cc(C)nc(SCC(=O)N2CCCCC2)n1,i,i,i,i,i,.,.,.,.
COCCOc1cc(-n2cccc2)c(Cl)cc1Cl,i,i,i,i,i,.,.,.,.
CCOCCCNS(=O)(=O)c1ccccc1,i,i,i,i,i,.,.,.,.
CC1CN(C(=O)Nc2ccc(Br)cc2Cl)CC(C)O1 (stereo not given),i,i,i,-6.38*,i,i,i,i,i
CCOc1ccc(-c2c(C(=O)N/N=C/c3ccc(O)cc3)nnn2-c2nonc2N)cc1,i,i,i,i,i,.,.,.,.
Cc1ccc(Cn2ccsc2=NC(=O)COC(=O)c2ccc(O)cc2O)cc1,i,i,i,-7.74*,i,i,i,i,i
COc1ccccc1CNC(=O)[C@@H]1CCCN1S(=O)(=O)c1ccc(C)cc1,i,i,i,-6.65*,i,i,i,i,i
CS(=O)(=O)c1ccc(C(=O)OCC(=O)N2CCCc3ccccc32)cc1,i,i,i,-7.27*,i,84.5%*,i,i,i
O=C(CO/N=C1\CCCc2nonc21)Nc1ccc(Br)cc1,i,i,i,i,i,.,.,.,.

# High-throughput results as filed in PubChem.
